In publication PMC4756412 (Journal of pharmaceutical sciences, 2016):
“Also recorded” adds a separate entry of the source. Bridge positions count the residues as written; N and C are the ends. Peptide text beside a SMILES is read from it.

Legend:
[1] = tested on: MDCK-II cell monolayers; test: Direct junction modulation of intact MDCK cell monolayers; type: cell-based, canine; details: peptide 1.0 mM, Ca2+-sufficient buffer, 7- and 8-h time points
Procedure, shortened: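 MDCK-II cells were seeded at 75,000 cells/well on 0.4 μm polyester Transwell membranes and grown 5–8 days, with starting TEER of 280–320 ohm.cm². Monolayers were washed in HBSS (25 mM glucose, 2 mM CaCl₂, 0.75 mM MgSO₄, 10 mM HEPES), with no Ca²⁺-free step. They were then exposed apically and basolaterally to test compound (1.0 mM) or none, and TEER was read hourly for 6–8 h by voltohmmeter.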

[2] = tested on: blood-brain barrier; test: NIRF imaging of IRdye800cw-PEG and R800 brain deposition; type: in vivo, mice; details: 0.01 mmol/kg peptide i.v., ex vivo brain-to-plasma fluorescence ratio
Procedure, shortened: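 Mice received test compound 0.010 mmol/kg or PBS i.v. After 5 min, IRDye 800CW PEG (~25 kDa, 0.01 μmol/kg) and R800 (P-gp substrate, 0.032 μmol/kg) were given i.v. Mice were killed by cardiac perfusion of 10% formaldehyde 20 min after treatment. Brains were imaged ex vivo by near-infrared scanner, and ROI fluorescence per unit tissue was divided by fluorescence per μL blood at the same time point.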

[3] = tested on: MDCK-II cell monolayers; test: Inhibition of junction resealing in MDCK cell monolayers; type: cell-based, canine; details: peptide 1.0 mM apical and basolateral, TEER, 5- and 6-h time points
[4] = Peptide stability in rat plasma; type: in vitro ADME; details: rat plasma (NaHeparin)
Procedure, shortened: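 Test compound in DMSO was spiked into heparinised rat plasma (final DMSO 0.6%) and shaken at 50 rpm at 37 °C for up to 8 or 72 h, about 2–3 half-lives. Samples were deproteinised with ACN:H₂O:EtOAc (6:1:1) and centrifuged at 17226 g. Remaining peptide was quantified by LC-MS/MS against a peptide internal standard, and half-life was calculated.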

[5] = tested on: blood-brain barrier; test: In-situ rat brain perfusion, 14C-mannitol brain delivery; type: in vivo, Sprague-Dawley rats; details: peptide 1.0 mM, 240-s perfusion, then 240-s 14C-mannitol
Procedure, shortened: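 Sprague-Dawley rats were anaesthetised i.p. with ketamine 100 mg/kg plus xylazine 5 mg/kg. Perfusion via a left common carotid cannula at 5.0 mL/min began right after cardiac puncture: 20-s saline, 240-s test compound (1.0 mM) or vehicle, 240-s ¹⁴C-mannitol, then 5-s saline wash. Perfusate was filter-sterilised and oxygenated (95% air/5% CO₂, 37 °C). Rectal temperature was held at 36.5 ± 0.5 °C.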

[6] = tested on: blood-brain barrier; test: MRI of Gd-DTPA brain deposition after i.v. peptide; type: in vivo, Balb/c mice
[7] = tested on: blood-brain barrier; details: completely reversed by 4 h following treatment; cited from earlier work
[8] = 0.01 mmol/kg i.v., AUC over 42 min, posterior, midbrain, anterior
[9] = 0.001, 0.0032, 0.01 mmol/kg i.v., 42-min session

Row | Molecule | lowering of TEER of intact monolayers compared to HBSS [1] | brain deposition of IRdye800cw-PEG, 5-min pretreatment [2] | inhibition of junction resealing compared to HBSS [3] | half-life [4] [min] | passage of 14C-mannitol into rat brain compared to vehicle [5] | Gd-DTPA enhancement after 1-h peptide pretreatment [6, 8] | Gd-DTPA enhancement after 2-h peptide pretreatment [6, 8] | maximum enhancement of Gd-DTPA compared to background at 0 time point ([6]; 0.010 mmol/kg i.v., posterior region, Gd-DTPA 0.4 mmol/kg, 42-min MRI session) | duration of BBB modulation (Gd-DTPA) ([6]; 0.01 mmol/kg i.v., various pretreatment times, MRI) [h] | AUC of Gd-DTPA deposition vs vehicle, anterior region [6, 9] | AUC of Gd-DTPA deposition vs vehicle, midbrain [6, 9] | AUC of Gd-DTPA deposition vs vehicle, posterior region [6, 9] | increase in brain delivery of Gd-DTPA ([6]; following peptide treatment) | duration for which BBB modulation was observed [7] [h]
1 | CC(=O)N[C@@H](CO)C(=O)N[C@@H](Cc1c[nH]cn1)C(=O)N[C@@H](C)C(=O)N[C@H](C(=O)N[C@@H](C)C(=O)N[C@@H](CO)C(N)=O)C(C)C [HAV4] (Ac-SHAVAS-NH2) | lowered the TEER values significantly | higher than in saline-treated controls | significantly inhibited the resealing; also recorded: inhibited the junction resealing | 144 | significantly enhanced | did not produce any Gd-DTPA enhancement | did not produce any Gd-DTPA enhancement | up to fivefold | < 1 | significantly higher than those of the vehicle group at all peptide doses examined | only treatment with 0.01 mmol/kg showed significant enhancement compared to vehicle | significantly higher than those of the vehicle group at all peptide doses examined | 3-4 fold | –
2 | Ac-CDTPPVC-NH2 (disulfide 1-7 (inferred); SMILES CC(=O)N[C@H]1CSSC[C@@H](C(N)=O)NC(=O)[C@H](C(C)C)NC(=O)[C@@H]2CCCN2C(=O)[C@@H]2CCCN2C(=O)[C@H]([C@@H](C)O)NC(=O)[C@H](CC(=O)O)NC1=O) [ADTC5] | – | – | – | – | – | – | – | – | – | – | – | – | – | 2
